Results as given in ChEMBL document CHEMBL4304834, “3-Amino-chromanes and Tetrahydroquinolines as Selective 5-HT2B, 5-HT7, or σ1 Receptor Ligands” (ACS Med Chem Lett, 2019).

Columns and labels:
Format in all cases: cell-based
[1] = molecular target: 5-hydroxytryptamine receptor 2A (Homo sapiens, UniProt P28223); assay: Displacement of [3H]-Ketanserin from human recombinant 5-HT2A receptor transiently expressed in HEKT cells after 90 mins by microbeta scintillation counting method
Method in brief: (§1)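 Radioligand binding run by the NIMH Psychoactive Drug Screening Program. […] Otherwise Ki comes from sigmoidal curve fits of triplicate measurements in a single experiment, or is averaged over repeated experiments each run in triplicate.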

[2] = molecular target: T1, Muscarinic acetylcholine receptor M2 (Homo sapiens, UniProt P08172); assay: Displacement of [3H]-QNB/[3H]-NMS from human recombinant Muscarinic acetylcholine M2 receptor expressed in stable CHO cells after 90 mins by microbeta scintillation counting method
T1 sequence (P08172 whole entry): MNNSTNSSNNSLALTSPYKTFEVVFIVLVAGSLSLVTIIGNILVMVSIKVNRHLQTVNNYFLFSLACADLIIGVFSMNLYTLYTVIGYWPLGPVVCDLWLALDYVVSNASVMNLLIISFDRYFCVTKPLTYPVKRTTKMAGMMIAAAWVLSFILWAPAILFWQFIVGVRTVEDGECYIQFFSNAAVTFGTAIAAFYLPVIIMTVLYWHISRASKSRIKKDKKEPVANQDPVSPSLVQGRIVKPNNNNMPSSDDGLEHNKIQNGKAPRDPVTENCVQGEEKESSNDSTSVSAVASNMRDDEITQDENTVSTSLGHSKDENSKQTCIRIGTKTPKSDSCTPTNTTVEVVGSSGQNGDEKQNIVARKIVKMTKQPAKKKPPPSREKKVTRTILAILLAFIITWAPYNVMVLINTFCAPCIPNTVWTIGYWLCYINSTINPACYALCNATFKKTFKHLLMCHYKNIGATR
Method in brief: (§2)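 Radioligand binding was run by the NIMH Psychoactive Drug Screening Program. Compounds were first screened at 10 μM. Those giving ≥50% binding were taken to full competition curves. Ki is reported as pKi from a sigmoidal curve fit of triplicate measurements in a single experiment; the error is the curve-fit error.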

[3] = molecular target: T2, Muscarinic acetylcholine receptor M4 (Homo sapiens, UniProt P08173); assay: Displacement of [3H]-QNB/[3H]-NMS from human recombinant Muscarinic acetylcholine M4 receptor expressed in stable CHO cells after 90 mins by microbeta scintillation counting method; method in brief: as §2
T2 sequence (P08173 whole entry): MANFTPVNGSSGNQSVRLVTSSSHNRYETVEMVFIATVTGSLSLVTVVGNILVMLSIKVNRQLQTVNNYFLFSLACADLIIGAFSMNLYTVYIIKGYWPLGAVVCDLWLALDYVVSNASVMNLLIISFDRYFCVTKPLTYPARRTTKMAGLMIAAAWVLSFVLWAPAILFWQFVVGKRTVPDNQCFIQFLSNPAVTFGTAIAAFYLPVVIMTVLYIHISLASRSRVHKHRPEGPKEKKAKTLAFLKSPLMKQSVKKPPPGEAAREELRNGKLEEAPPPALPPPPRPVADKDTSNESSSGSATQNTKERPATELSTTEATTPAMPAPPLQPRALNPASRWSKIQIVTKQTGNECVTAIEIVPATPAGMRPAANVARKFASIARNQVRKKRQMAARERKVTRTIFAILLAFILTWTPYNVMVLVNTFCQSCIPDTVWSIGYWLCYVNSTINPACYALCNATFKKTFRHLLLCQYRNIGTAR

[4] = molecular target: Beta-1 adrenergic receptor (Homo sapiens, UniProt P08588); assay: Displacement of [125I]-pindolol from human recombinant adrenergic Beta1 receptor expressed in Flp-In CHO cells after 90 mins by microbeta scintillation counting method; method in brief: as §1
[5] = molecular target: T3, Muscarinic acetylcholine receptor M1 (Homo sapiens, UniProt P11229); assay: Displacement of [3H]-QNB/[3H]-NMS from human recombinant Muscarinic acetylcholine M1 receptor expressed in stable CHO cells after 90 mins by microbeta scintillation counting method; method in brief: as §2
T3 sequence (P11229 whole entry): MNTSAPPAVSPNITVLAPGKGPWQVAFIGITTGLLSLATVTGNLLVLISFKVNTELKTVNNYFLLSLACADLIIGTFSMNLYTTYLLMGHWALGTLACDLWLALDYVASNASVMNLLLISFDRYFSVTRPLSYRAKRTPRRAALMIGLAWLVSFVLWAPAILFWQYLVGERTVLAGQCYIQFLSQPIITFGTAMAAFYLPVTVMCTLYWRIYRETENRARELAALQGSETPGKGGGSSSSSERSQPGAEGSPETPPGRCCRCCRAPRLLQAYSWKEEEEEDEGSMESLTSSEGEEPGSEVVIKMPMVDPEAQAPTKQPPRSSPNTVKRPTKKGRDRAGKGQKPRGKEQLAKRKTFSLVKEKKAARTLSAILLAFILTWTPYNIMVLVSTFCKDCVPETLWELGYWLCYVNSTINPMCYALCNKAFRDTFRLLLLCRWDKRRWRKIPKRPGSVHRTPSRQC

[6] = molecular target: Sigma intracellular receptor 2 (Homo sapiens, UniProt Q5BJF2); assay: Displacement of […] from human recombinant sigma2 receptor expressed in HEKT cells after 90 mins by microbeta scintillation counting method
Method in brief: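 Run by NIMH Psychoactive Drug Screening Program. Otherwise, competition binding curves are generated and pKi is taken from a sigmoidal curve fit. Data are either triplicate measurements within one experiment, with the error from the fit, or the mean of repeated experiments, each run in triplicate.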

D(1A) dopamine receptor = D(1A) dopamine receptor (Homo sapiens, UniProt P21728); assay: Displacement of [3H]-SCH23390 from human recombinant dopamine D1 receptor expressed in HEKT cells after 90 mins by microbeta scintillation counting method; method in brief: as §2
[7] = molecular target: Kappa-type opioid receptor (Homo sapiens, UniProt P41145); assay: Displacement of [3H]-U69593 from human recombinant KOR receptor expressed in stable HEK cells after 90 mins by microbeta scintillation counting method; method in brief: as §2
D(2) dopamine receptor = D(2) dopamine receptor (Homo sapiens, UniProt P14416); assay: Displacement of [3H]-N-methylspiperone from human recombinant dopamine D2 receptor expressed in stable fibroblast cells after 90 mins by microbeta scintillation counting method; method in brief: as §1
D(3) dopamine receptor = D(3) dopamine receptor (Homo sapiens, UniProt P35462); assay: Displacement of [3H]-N-methylspiperone from human recombinant dopamine D3 receptor expressed in HEKT cells after 90 mins by microbeta scintillation counting method
Method in brief: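 Radioligand binding run by the NIMH Psychoactive Drug Screening Program. Otherwise Ki comes from sigmoidal curve fits of triplicate measurements in a single experiment, or is averaged over repeated experiments each run in triplicate.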

Measured: Ki

Chain of Beta-1 adrenergic receptor (P08588 whole entry): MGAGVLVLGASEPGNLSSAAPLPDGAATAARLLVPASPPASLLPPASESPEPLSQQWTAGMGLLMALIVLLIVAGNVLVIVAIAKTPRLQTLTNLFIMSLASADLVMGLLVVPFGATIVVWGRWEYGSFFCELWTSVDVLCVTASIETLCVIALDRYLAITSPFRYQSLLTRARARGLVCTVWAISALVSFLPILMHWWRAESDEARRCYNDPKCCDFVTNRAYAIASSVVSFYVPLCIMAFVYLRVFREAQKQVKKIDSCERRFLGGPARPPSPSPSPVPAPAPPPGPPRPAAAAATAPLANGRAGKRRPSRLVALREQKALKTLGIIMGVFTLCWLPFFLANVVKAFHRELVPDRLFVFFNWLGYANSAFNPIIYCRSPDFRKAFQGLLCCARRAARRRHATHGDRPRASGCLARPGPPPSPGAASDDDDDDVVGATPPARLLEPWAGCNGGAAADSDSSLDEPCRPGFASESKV
Chain of D(2) dopamine receptor (P14416 whole entry): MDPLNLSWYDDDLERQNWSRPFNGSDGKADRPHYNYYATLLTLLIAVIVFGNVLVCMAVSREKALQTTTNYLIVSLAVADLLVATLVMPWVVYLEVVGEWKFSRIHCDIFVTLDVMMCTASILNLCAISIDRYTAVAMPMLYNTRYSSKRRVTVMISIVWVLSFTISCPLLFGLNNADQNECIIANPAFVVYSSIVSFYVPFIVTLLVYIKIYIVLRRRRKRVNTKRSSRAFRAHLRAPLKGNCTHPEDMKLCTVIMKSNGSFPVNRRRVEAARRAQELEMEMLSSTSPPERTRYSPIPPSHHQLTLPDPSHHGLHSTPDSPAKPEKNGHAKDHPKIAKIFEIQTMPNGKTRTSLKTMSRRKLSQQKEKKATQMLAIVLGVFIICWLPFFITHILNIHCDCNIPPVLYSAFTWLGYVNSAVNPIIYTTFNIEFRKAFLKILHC
Chain of Sigma intracellular receptor 2 (Q5BJF2 whole entry): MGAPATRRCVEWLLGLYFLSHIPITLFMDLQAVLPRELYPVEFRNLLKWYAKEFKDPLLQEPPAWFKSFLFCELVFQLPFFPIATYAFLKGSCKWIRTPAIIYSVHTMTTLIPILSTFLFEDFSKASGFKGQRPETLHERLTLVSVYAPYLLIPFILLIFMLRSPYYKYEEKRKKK
Chain of 5-hydroxytryptamine receptor 2A (P28223 whole entry): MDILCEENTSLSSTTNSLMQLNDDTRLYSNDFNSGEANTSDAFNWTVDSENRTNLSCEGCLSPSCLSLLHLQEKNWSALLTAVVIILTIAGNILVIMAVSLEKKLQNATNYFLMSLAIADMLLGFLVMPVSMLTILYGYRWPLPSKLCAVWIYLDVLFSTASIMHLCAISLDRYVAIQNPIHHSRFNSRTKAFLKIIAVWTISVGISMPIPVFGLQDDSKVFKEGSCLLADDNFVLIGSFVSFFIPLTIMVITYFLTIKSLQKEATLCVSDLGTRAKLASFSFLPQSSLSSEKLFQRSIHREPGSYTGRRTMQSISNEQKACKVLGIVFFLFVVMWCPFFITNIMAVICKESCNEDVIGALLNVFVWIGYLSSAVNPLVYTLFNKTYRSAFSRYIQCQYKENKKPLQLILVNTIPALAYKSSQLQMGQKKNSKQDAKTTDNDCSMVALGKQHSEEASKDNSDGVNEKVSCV
Chain of Kappa-type opioid receptor (P41145 whole entry): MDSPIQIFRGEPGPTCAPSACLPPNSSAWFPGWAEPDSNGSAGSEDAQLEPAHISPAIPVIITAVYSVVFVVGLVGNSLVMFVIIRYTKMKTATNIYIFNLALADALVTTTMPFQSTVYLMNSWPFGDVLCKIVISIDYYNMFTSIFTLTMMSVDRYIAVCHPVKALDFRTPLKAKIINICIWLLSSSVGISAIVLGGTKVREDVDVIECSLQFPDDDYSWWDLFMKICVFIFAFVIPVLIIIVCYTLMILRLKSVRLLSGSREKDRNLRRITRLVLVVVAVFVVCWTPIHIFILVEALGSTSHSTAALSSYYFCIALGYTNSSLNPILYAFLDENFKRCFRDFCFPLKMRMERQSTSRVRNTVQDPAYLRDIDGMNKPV
Chain of D(1A) dopamine receptor (P21728 whole entry): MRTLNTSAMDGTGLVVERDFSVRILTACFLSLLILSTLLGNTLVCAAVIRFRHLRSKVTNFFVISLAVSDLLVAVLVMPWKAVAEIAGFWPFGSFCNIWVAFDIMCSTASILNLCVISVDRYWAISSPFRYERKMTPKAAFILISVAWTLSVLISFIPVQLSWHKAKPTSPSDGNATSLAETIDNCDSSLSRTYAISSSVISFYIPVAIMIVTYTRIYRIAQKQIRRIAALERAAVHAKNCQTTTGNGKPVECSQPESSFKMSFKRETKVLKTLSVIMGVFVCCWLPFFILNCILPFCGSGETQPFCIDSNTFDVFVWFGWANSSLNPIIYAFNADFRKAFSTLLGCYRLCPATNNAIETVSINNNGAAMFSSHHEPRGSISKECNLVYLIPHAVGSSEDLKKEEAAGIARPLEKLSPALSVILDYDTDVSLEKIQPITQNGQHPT
Chain of D(3) dopamine receptor (P35462 whole entry): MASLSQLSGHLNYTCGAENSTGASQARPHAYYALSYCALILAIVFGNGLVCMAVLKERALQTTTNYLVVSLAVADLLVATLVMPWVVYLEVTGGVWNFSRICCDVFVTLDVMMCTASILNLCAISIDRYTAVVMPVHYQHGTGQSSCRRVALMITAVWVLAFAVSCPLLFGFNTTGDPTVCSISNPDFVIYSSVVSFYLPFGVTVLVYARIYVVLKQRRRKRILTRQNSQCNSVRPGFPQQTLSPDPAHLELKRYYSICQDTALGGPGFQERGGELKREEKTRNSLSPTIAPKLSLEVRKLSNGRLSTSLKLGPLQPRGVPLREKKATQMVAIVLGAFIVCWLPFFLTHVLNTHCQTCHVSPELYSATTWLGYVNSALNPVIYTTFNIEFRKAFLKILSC

CC[C@H]1c2cc(C)ccc2OC[C@@]1(C)N (racemic)
> 10 µM: [1] | [2] | [3] | [4] | [5] | [6] | D(1A) dopamine receptor | [7] | D(2) dopamine receptor | D(3) dopamine receptor

C[C@@]12CN(c3ccccc3)c3ccccc3[C@@H]1CCN2 (racemic)
> 10 µM: [2] | [3] | [5] | D(1A) dopamine receptor | [7] | D(2) dopamine receptor
3.16 µM: [4]
1 µM: [6]

CC[C@H]1c2cc(OC)ccc2CC[C@@]1(C)N (racemic)
0.316 µM: [7]
> 10 µM: [1] | [2] | [3] | [4] | [5] | [6] | D(1A) dopamine receptor | D(2) dopamine receptor | D(3) dopamine receptor

COc1cc(OC)c2c(c1)OC[C@@]1(C)NCC[C@@H]21 (racemic)
1 µM: [4]
> 10 µM: [2] | [3] | [5] | [6] | D(1A) dopamine receptor | [7] | D(2) dopamine receptor | D(3) dopamine receptor

CC[C@H]1c2ccccc2N(c2ccccc2)C[C@@]1(C)N (racemic)
> 10 µM: [1] | [2] | [3] | [4] | [5] | D(1A) dopamine receptor | [7] | D(2) dopamine receptor
0.631 µM: [6]
